Several values for one entry are separate records, joined by “and”; a condition that tells them apart may be missing. Identical values can stand only once.
Test system: Fibroblast
Test: Multiplex assay against human fibroblast
Assay type: toxicity, cell-based
How it was run: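 Tubulin, mitochondrial-mass and membrane-permeability phenotypes are per cents of healthy-nucleus cells. Cells were gated by CellPathfinder machine learning into Hoechst high-intensity objects or normal cells, normal cells into healthy, pyknosed or fragmented nuclei, and pyknosed cells into mitotic or apoptotic. Before that, live cells stained at seeding with Hoechst33342, BioTracker Green Microtubule Cytoskeleton Dye, MitoTracker Red and Annexin V Alexa Fluor 680 were imaged on a CQ1 microscope at 37°C and 5% CO2 after compound addition.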

[1] = 12 h, 1 µM, compound concentration 1 uM
[2] = 12 h, 10 µM, compound concentration 10 uM
[3] = 24 h, 1 µM, compound concentration 1 uM
[4] = 24 h, 10 µM, compound concentration 10 uM
[5] = 48 h, 1 µM, compound concentration 1 uM
[6] = 48 h, 10 µM, compound concentration 10 uM

Compound: O=C1[C@H](Cc2ccc(O)cc2)N2C(=O)CCN(C(=O)NCc3ccccc3)[C@H]2CN1Cc1cccc2ccccc12
- Population Apoptotic (%) [1]: 32% and 30%
- Population Fragmented Nuclei (%) [1]: 18% and 27%
- Population Healthy Nuclei (%) [1]: 57% and 45%
- Population Hoechst High Intensity Objects (%) [1]: 3% and 2%
- Population Membrane Permeable-Phenotype (%) [1]: 0% and 5%
- Population Mitochondria Different-Phenotype (%) [1]: 11% and 13%
- Population Mitotic Cells (%) [1]: 67% and 69%
- Population Normal (%) [1]: 96% and 97%
- Population Pyknosed Nuclei (%) [1]: 24% and 26%
- Population Tubulin-Different-Phenotype (%) [1]: 47% and 58%
- Total Cell Count [1]: 160 and 152
- Population Apoptotic (%) [2]: 35% and 45%
- Population Fragmented Nuclei (%) [2]: 18% and 23%
- Population Healthy Nuclei (%) [2]: 58% and 45%
- Population Hoechst High Intensity Objects (%) [2]: 8% and 9%
- Population Membrane Permeable-Phenotype (%) [2]: 0% and 8%
- Population Mitochondria Different-Phenotype (%) [2]: 24% and 15%
- Population Mitotic Cells (%) [2]: 64% and 55%
- Population Normal (%) [2]: 91% and 90%
- Population Pyknosed Nuclei (%) [2]: 23% and 30%
- Population Tubulin-Different-Phenotype (%) [2]: 84% and 83%
- Total Cell Count [2]: 146 and 144
- Population Apoptotic (%) [3]: 42% and 28%
- Population Fragmented Nuclei (%) [3]: 16% and 30%
- Population Healthy Nuclei (%) [3]: 62% and 47%
- Population Hoechst High Intensity Objects (%) [3]: 3% and 2%
- Population Membrane Permeable-Phenotype (%) [3]: 3% and 7%
- Population Mitochondria Different-Phenotype (%) [3]: 7% and 8%
- Population Mitotic Cells (%) [3]: 57% and 71%
- Population Normal (%) [3]: 96% and 97%
- Population Pyknosed Nuclei (%) [3]: 21% and 22%
- Population Tubulin-Different-Phenotype (%) [3]: 49% and 58%
- Total Cell Count [3]: 158 and 147
- Population Apoptotic (%) [4]: 44% and 64%
- Population Fragmented Nuclei (%) [4]: 15% and 25%
- Population Healthy Nuclei (%) [4]: 62% and 47%
- Population Hoechst High Intensity Objects (%) [4]: 10% and 7%
- Population Mitochondria Different-Phenotype (%) [4]: 44% and 21%
- Population Mitotic Cells (%) [4]: 55% and 35%
- Population Normal (%) [4]: 89% and 92%
- Population Pyknosed Nuclei (%) [4]: 21% and 26%
- Population Tubulin-Different-Phenotype (%) [4]: 83%
- Total Cell Count [4]: 141 and 137
- Population Apoptotic (%) [5]: 62% and 54%
- Population Fragmented Nuclei (%) [5]: 22% and 37%
- Population Healthy Nuclei (%) [5]: 59% and 45%
- Population Hoechst High Intensity Objects (%) [5]: 7% and 5%
- Population Membrane Permeable-Phenotype (%) [5]: 2% and 5%
- Population Mitochondria Different-Phenotype (%) [5]: 7% and 6%
- Population Mitotic Cells (%) [5]: 37% and 45%
- Population Normal (%) [5]: 92% and 94%
- Population Pyknosed Nuclei (%) [5]: 17%
- Population Tubulin-Different-Phenotype (%) [5]: 54% and 48%
- Total Cell Count [5]: 164 and 135
- Population Apoptotic (%) [6]: 85% and 66%
- Population Fragmented Nuclei (%) [6]: 21% and 32%
- Population Healthy Nuclei (%) [6]: 58% and 53%
- Population Hoechst High Intensity Objects (%) [6]: 15% and 10%
- Population Membrane Permeable-Phenotype (%) [6]: 0% and 5%
- Population Mitochondria Different-Phenotype (%) [6]: 50% and 38%
- Population Mitotic Cells (%) [6]: 14% and 33%
- Population Normal (%) [6]: 84% and 89%
- Population Pyknosed Nuclei (%) [6]: 20% and 14%
- Population Tubulin-Different-Phenotype (%) [6]: 85% and 94%
- Total Cell Count [6]: 124 and 119

From ChEMBL document CHEMBL5724801, “EUbOPEN Chemogenomics Library - Multiplex” (2024)
